# Experimental data reported in ChEMBL document CHEMBL1932966, “Pyrrolo- and pyrazolo-[3,4-e][1,2,4]triazolo[1,5-c]pyrimidines as adenosine receptor antagonists” (Bioorg Med Chem, 2012).
# How the values were obtained:
# [1] = target: T1, Adenosine receptor A1 (Homo sapiens) (UniProt P30542); assay: Displacement of [3H]-DPCPX from human adenosine A1 receptor expressed in CHO cells at 1 uM after 120 mins by liquid scintillation counting; type: cell-based
# T1 sequence (whole entry): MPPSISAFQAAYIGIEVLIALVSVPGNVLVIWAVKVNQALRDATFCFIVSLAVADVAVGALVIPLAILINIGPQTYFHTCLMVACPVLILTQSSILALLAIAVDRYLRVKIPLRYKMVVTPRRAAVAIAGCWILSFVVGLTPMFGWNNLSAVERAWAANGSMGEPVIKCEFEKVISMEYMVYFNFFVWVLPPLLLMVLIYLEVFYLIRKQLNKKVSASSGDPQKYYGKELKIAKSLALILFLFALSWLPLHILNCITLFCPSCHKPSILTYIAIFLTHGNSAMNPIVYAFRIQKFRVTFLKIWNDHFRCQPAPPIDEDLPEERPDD
# Method in brief: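 Percent inhibition at a single concentration of 1 nM [3H]DPCPX binding to hA1-CHO membranes in 50 mM Tris HCl, pH 7.4. Membranes were pretreated with 2 IU/mL adenosine deaminase for 30 min at 37 °C. Incubation was 120 min at 25 °C, and bound label was separated by GF/B glass-fibre filtration.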
# Adenosine receptor A2a [2] = target: T2, Adenosine receptor A2a (Homo sapiens, UniProt P29274); assay: Displacement of [3H]-ZM 241385 from human adenosine A2A receptor expressed in CHO cells at 1 uM after 60 mins by liquid scintillation counting; type: cell-based
# T2 sequence (P29274 whole entry): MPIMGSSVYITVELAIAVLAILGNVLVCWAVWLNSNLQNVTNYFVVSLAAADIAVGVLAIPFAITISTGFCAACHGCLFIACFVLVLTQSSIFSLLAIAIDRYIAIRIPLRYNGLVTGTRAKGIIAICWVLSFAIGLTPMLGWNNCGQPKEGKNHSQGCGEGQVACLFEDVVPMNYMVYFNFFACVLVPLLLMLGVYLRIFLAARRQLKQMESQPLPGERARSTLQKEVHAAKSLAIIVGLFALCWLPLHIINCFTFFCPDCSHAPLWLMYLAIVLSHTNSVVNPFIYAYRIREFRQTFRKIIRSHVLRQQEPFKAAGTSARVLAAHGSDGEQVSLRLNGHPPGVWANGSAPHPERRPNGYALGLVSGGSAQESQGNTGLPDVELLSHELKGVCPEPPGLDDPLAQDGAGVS
# Adenosine receptor A2b [3] = target: T3, Adenosine receptor A2b (Homo sapiens, UniProt P29275); type: functional, cell-based, CHO
# T3 sequence (P29275 whole entry): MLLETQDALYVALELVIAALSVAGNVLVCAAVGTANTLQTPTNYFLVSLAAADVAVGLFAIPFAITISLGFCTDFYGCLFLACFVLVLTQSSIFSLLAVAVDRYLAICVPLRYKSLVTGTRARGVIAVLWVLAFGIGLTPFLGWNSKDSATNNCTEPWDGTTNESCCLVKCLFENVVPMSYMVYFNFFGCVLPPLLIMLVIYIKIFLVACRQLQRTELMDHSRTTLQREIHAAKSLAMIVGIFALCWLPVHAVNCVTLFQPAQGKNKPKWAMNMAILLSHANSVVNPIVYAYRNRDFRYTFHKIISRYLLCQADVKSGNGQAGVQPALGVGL
# [4] = target: Adenosine receptor A2B (Homo sapiens) (UniProt P29275); conditions: CHO, at 1 µM
# Adenosine receptor A3 [5] = target: T4, Adenosine receptor A3 (Homo sapiens, UniProt P0DMS8); assay: Displacement of [3H]-MRE-3008-F20 from human adenosine A3 receptor expressed in CHO cells after 120 mins by liquid scintillation counting; type: cell-based
# T4 sequence (P0DMS8 whole entry): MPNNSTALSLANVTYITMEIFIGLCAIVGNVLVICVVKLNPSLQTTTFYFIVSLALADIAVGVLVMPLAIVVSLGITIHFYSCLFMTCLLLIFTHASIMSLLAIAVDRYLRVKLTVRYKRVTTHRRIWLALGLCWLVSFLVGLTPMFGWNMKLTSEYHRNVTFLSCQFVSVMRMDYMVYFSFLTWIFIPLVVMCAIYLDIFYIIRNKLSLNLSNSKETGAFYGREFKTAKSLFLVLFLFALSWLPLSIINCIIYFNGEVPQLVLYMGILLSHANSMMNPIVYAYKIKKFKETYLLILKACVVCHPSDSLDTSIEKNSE
# Adenosine receptor A1 = target: T5, Adenosine receptor A1 (Homo sapiens, UniProt P30542); assay: Displacement of [3H]-DPCPX from human adenosine A1 receptor expressed in CHO cells after 120 mins by liquid scintillation counting; type: cell-based
# T5 sequence (P30542 whole entry): T1 sequence (whole entry)
# Adenosine receptor A2a [6] = target: T2, Adenosine receptor A2a; assay: Displacement of [3H]-ZM 241385 from human adenosine A2A receptor expressed in CHO cells after 60 mins by liquid scintillation counting; type: cell-based
# [7] = target: T6, Adenosine receptor A3 (Homo sapiens) (UniProt P0DMS8); assay: Displacement of [3H]-MRE-3008-F20 from human adenosine A3 receptor expressed in CHO cells at 1 uM after 120 mins by liquid scintillation counting; type: cell-based
# T6 sequence (whole entry): T4 sequence (P0DMS8 whole entry)
# Method in brief: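 Membranes from hA3-CHO cells in 50 mM Tris HCl, 10 mM MgCl2, 1 mM EDTA, pH 7.4, pretreated with adenosine deaminase (2 IU/mL, 30 min, 37 °C). Incubation 120 min at 4 °C. Non-specific binding with unlabelled MRE3008F20. GF/B filtration.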
# Adenosine receptor A3 [8] = target: T4, Adenosine receptor A3; assay: Antagonist activity at human adenosine A3 receptor expressed in forskolin-stimulated CHO cells assessed as inhibition of Cl-IB-MECA-induced cAMP production by competition protein binding assay; type: functional, cell-based
# Method in brief: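 CHO cells stably expressing human A3 receptor were harvested with dilute trypsin and preincubated for 10 min at 37 °C in pH 7.4 buffer with 2 IU/mL adenosine deaminase and the phosphodiesterase inhibitor Ro 20-1724. Antagonism of 100 nM Cl-IB-MECA was run with forskolin present. The reaction was stopped with cold 6% TCA and extracted with ether. cAMP was read against [3H]cAMP and bovine adrenal binding protein. IC50 came from sigmoid fitting.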
# Adenosine receptor A2b [9] = target: T3, Adenosine receptor A2b; assay: biochemical
Compound,inhibition [1] [%],inhibition (Adenosine receptor A2a [2]) [%],IC50 (Adenosine receptor A2b [3]) [nM],inhibition [4] [%],Ki (Adenosine receptor A3 [5]) [nM],Ki (Adenosine receptor A1) [nM],Ki (Adenosine receptor A2a [6]) [nM],inhibition [7] [%],IC50 (Adenosine receptor A3 [8]) [nM],Ki (Adenosine receptor A2b [9]) [nM]
COc1ccc(NC(=O)Nc2nc3cnn(CCCc4ccccc4)c3c3nc(-c4ccco4)nn23)cc1,38,32,> 1000,32,> 1000,> 1000,> 1000,25,,
Cn1ncc2nc(N3CCOCC3)n3nc(-c4ccco4)nc3c21,6,4,> 1000,4,> 1000,> 1000,> 1000,1,,
Cn1cc2nc(N)n3nc(-c4ccco4)nc3c2n1,,,33,,125,30,8.1,,,
COc1ccc(NC(=O)Nc2nc3cn(CCCc4ccccc4)nc3c3nc(-c4ccco4)nn23)cc1,35,31,> 1000,31,815,> 1000,> 1000,,,
CCCn1ncc2nc(NC(=O)Nc3ccc(OC)cc3)n3nc(-c4ccco4)nc3c21,,,32,,161,61,20,,,
Cn1ncc2nc(N)n3nc(-c4ccco4)nc3c21,,,31,,749,10,3.6,,,
CCCn1cc2nc(N)n3nc(-c4ccco4)nc3c2c1,,,90,,55,35,30,,,
COc1ccc(NC(=O)Nc2nc3cn(C)nc3c3nc(-c4ccco4)nn23)cc1,,,580,,110,923,222,,,
COc1ccc(NC(=O)Nc2nc3cn(CCCc4ccccc4)cc3c3nc(-c4ccco4)nn23)cc1,,,> 1000,12,13,210,130,,,
COc1ccc(NC(=O)Nc2nc3cn(CCc4ccccc4)cc3c3nc(-c4ccco4)nn23)cc1,,,740,,12,178,148,,,
COc1ccc(NC(=O)Nc2nc3cnn(C)c3c3nc(-c4ccco4)nn23)cc1,,,122,,61,129,68,,,
Nc1nc2cnn(CCCc3ccccc3)c2c2nc(-c3ccco3)nn12,,,595,,802,85,122,,,
CCCn1cc2nc(NC(=O)Nc3ccc(OC)cc3)n3nc(-c4ccco4)nc3c2n1,,,863,,50,240,208,,250,
Nc1nc2cnn(CCc3ccccc3)c2c2nc(-c3ccco3)nn12,,,319,,603,33,42,,,
CCCn1ncc2nc(N)n3nc(-c4ccco4)nc3c21,,,40,,83,14,12,,500,
Nc1nc2c(cnn2CCCc2ccccc2)c2nc(-c3ccco3)nn12 [SCH-63390],,,,,> 10000,,,,,> 10000

Compound,inhibition [1] [%],inhibition (Adenosine receptor A2a [2]) [%],IC50 (Adenosine receptor A2b [3]) [nM],inhibition [4] [%],Ki (Adenosine receptor A3 [5]) [nM],Ki (Adenosine receptor A1) [nM],Ki (Adenosine receptor A2a [6]) [nM],inhibition [7] [%],IC50 (Adenosine receptor A3 [8]) [nM],Ki (Adenosine receptor A2b [9]) [nM]
Nc1nc2cn(CCCc3ccccc3)nc2c2nc(-c3ccco3)nn12,,,32,,526,7.1,11,,,
CCCn1cc2nc(N)n3nc(-c4ccco4)nc3c2n1,,,45,,432,22,17,,,
Cn1cc2nc(NC(=O)Nc3ccncc3)n3nc(-c4ccco4)nc3c2c1,,13,> 1000,8,111,355,> 1000,,,
Cn1cc2nc(N)n3nc(-c4ccco4)nc3c2c1,,,42,,50,100,20,,,
COc1ccc(NC(=O)Nc2nc3cn(CCc4ccccc4)nc3c3nc(-c4ccco4)nn23)cc1,,,548,,314,753,672,,,
Nc1nc2cn(CCc3ccccc3)cc2c2nc(-c3ccco3)nn12,,,46,,124,4.3,3.9,,,
Cn1ncc2nc(NC3CCCCC3)n3nc(-c4ccco4)nc3c21,,,915,,507,12,119,,,
Nc1nc2cn(CCc3ccccc3)nc2c2nc(-c3ccco3)nn12,,,27,,315,4.9,9.2,,,
COc1ccc(NC(=O)Nc2nc3cn(C)cc3c3nc(-c4ccco4)nn23)cc1,,,838,,15,800,500,,75,
CCCn1cc2nc(NC(=O)Nc3ccc(OC)cc3)n3nc(-c4ccco4)nc3c2c1,,,906,,10,743,200,,50,
Nc1nc2cn(CCCc3ccccc3)cc2c2nc(-c3ccco3)nn12,,,251,,241,18,50,,,
CN1CCN(c2nc3cnn(C)c3c3nc(-c4ccco4)nn23)CC1,5,2,> 1000,2,> 1000,> 1000,> 1000,1,,
Nc1nc2c(cnn2CCc2ccccc2)c2nc(-c3ccco3)nn12 [SCH-58261],,,,,> 10000,,,,,
Cn1ncc2nc(N3CCN(c4ccccc4)CC3)n3nc(-c4ccco4)nc3c21,8,9,> 1000,5,> 1000,> 1000,> 1000,1,,
COc1ccc(NC(=O)Nc2nc3cnn(CCc4ccccc4)c3c3nc(-c4ccco4)nn23)cc1,,,772,,208,524,626,,,
